Screening data deposited in PubChem by Broad Institute.
In the library only some 5.8% were active in any assay of this set; here they are far more common.
Pf Dd2 inh – inhibitors of Plasmodium falciparum Dd2 growth; P. falciparum Dd2 growth, SYBR Green, 72 h; active compounds read low; 94,000 tested, 2.3% active; activity change, % at 10 µM; in the data active = activity change below about -80%; inconclusive = no clear call, values can overlap the other calls
T cruzi growth – blocks T. cruzi growth in NIH3T3 culture; inhibition, % at 8.34 µM; 77,000 tested, 5.9% active; T. cruzi beta-gal in NIH3T3, GalScreen luminescence, 90 h;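 active = mean inhibition above about 93%, with at least 55% of replicates each passing it, limit read from the data, passing the limit was not always enough; inconclusive = only one of those two conditions holds; inactive = neither condition holds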
IDH1 R132H inh – inhibitors of human IDH1 R132H. 70,000 tested, 0.18% active. IDH1 R132H reductase, diaphorase/resazurin fluorescence, 60 min. O75874. inhibition, % at 10 µM; in the data active = inhibition above about 34%; inconclusive = no clear call, values can overlap the other calls; inactive = below about 11%;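 also: 0% = DMSO and 100% = no enzyme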
KDM4C inh – blocks human GASC-1 (KDM4C) demethylase activity; GST-KDM4C 2-372, H3K9me3 peptide, LANCE TR-FRET; inhibition, % at 12.5 µM; 96,000 tested, 0.15% active;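 active = mean replicate inhibition above about 25%, with at least 55% of replicates also reaching it, limit read from the data, passing the limit was not always enough; inconclusive = only one of those two conditions met; inactive = neither condition met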
Target sequence (Q9H3R0 2-372 limits assumed): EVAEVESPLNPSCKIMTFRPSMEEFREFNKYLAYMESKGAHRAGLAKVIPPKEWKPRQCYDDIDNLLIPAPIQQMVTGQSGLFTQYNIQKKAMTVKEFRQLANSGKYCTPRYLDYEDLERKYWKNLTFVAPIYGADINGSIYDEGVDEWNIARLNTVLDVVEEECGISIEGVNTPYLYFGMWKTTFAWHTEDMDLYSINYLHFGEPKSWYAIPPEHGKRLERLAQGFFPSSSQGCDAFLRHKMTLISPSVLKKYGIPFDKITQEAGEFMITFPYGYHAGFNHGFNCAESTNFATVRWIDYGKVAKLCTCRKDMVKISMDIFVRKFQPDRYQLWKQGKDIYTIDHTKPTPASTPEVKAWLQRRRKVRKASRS
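Compound: one test concentration per compound; Material: GST-GASC-1 enzyme fragment 2-372; Amount: GASC-1 enzyme at 10 nM final in reaction; Also added: H3K9me3 peptide substrate, Fe(II), 2-oxoglutarate; Technique: LANCE TR-FRET; Times: 30 min demethylation and 1 h detection at room temperature.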
Active calls of the source: *; u = inconclusive; x = no result shown; ! = not active in a repeat.

SMILES	Pf Dd2 inh	T cruzi growth	IDH1 R132H inh	KDM4C inh
COCc1cn([C@@H]2C[C@@H]3O[C@@H](CO)CC[C@@H]3O[C@@H]2CCc2ccc(-c3ccc(OC)cc3)cc2)nn1	-84*	x	x	x
Cn1c(SCC(=O)Nc2ccc3c(c2)OCCO3)nnc1-c1cnccn1	x	x	0	x
COc1cccc(CN2[C@H](CO)[C@@H](c3ccccc3)C23CN(Cc2ccccc2OC)C3)c1	-90*	x	x	1
COc1ccc(S(=O)(=O)N(C)C[C@@H]2OCCCC[C@H](C)Oc3ccc(NC(=O)Nc4cccc5ccccc45)cc3C(=O)N([C@H](C)CO)C[C@H]2C)cc1	-86*	12	0	-1
N#Cc1ccc(-c2ccc3c(c2)[C@H]2[C@H](CCN2C(=O)C2CCCC2)[C@H](CO)N3)cc1	-86*	x	x	x
C[C@@H]1CN([C@H](C)CO)C(=O)c2cccc(NC(=O)Nc3ccc(C(F)(F)F)cc3)c2O[C@H]1CN(C)Cc1ccc(C(F)(F)F)cc1	32	62	-5	1
CCCNC(=O)C[C@@H]1C[C@H]2c3cc(NC(=O)CN(C)C)ccc3O[C@H]2[C@H](CO)O1	24	16	45*	40*
C[C@H](CO)N1C[C@H](C)[C@@H](CN(C)CC2CCCCC2)Oc2ccc(NC(=O)Nc3ccc(F)cc3)cc2CC1=O	-90*	50	0	0
Cc1c(Cl)cccc1NC(=O)CNC(=O)c1ccc([N+](=O)[O-])cc1	x	x	0	x
C[C@@H]1CN([C@H](C)CO)C(=O)c2cc(NC(=O)CCC(F)(F)F)ccc2O[C@@H](C)CCCCO[C@H]1CN(C)C(=O)Nc1ccc(F)cc1	-55	-46	1	1
Cc1ccc(-c2csc3ncnc(SCC(=O)Nc4ccc(S(N)(=O)=O)cc4)c23)cc1	x	x	0	x
C[C@@H]1CN([C@@H](C)CO)C(=O)c2c(c3ccccc3n2C)-c2ccccc2CO[C@@H]1CN(C)Cc1cccc2c1OCCCO2	-85*	x	x	0
COc1cccc(-c2cccc(-c3nc(C(=O)NCc4ccc(Oc5ccccc5)cc4)cc4c3[C@@H](CCO)N(S(=O)C(C)(C)C)C4)c2)c1 (stereo partly specified)	-84*	x	x	0
C[C@H](CO)N1C[C@H](C)[C@H](CN(C)Cc2ccc(C(F)(F)F)cc2)Oc2c(NC(=O)CCCCCC(=O)Nc3ccccc3N)cccc2C1=O	-86*	x	0	-1
C[C@H](CO)N1C[C@H](C)[C@@H](CN(C)Cc2ccccn2)Oc2ncc(C#CC3(O)CCCC3)cc2C1=O	32	19	2	41*
COc1ccc2c3c([nH]c2c1)[C@@H](CO)N(C(=O)c1cccc(F)c1)CC31CCN(C(=O)c2ccccc2)CC1	-88*	x	x	-1
C[C@@H]1CN([C@@H](C)CO)C(=O)c2cccc(NC(=O)Nc3ccc(F)cc3)c2O[C@@H]1CN(C)Cc1ccc(C(=O)Nc2ccccc2N)cc1	-92*	x	1	-1
C[C@H]1CCCCO[C@H](CN(C)S(=O)(=O)c2cccs2)[C@@H](C)CN([C@@H](C)CO)C(=O)c2cc(NC(=O)C3CCCCC3)ccc2O1	-78	43	x	0
CC(C)C#Cc1ccc([C@H]2[C@H]3CN(C(=O)NC(C)C)CCCCN3[C@H]2CO)cc1	11	54	x	-1
C/C=C/c1ccc([C@@H]2[C@@H](CO)N3CCCCN(C(=O)Nc4cc(F)ccc4F)C[C@@H]23)cc1	-43	79	x	-2
COCC(=O)N1CC[C@@H]2[C@H]1c1cc(-c3ccc(OC)cc3)ccc1N(C)[C@H]2CO	20	32	x	4
COc1cc(NS(=O)(=O)c2ccccc2[N+](=O)[O-])c(OC)cc1Cl	x	x	0	x
O=C(NO)c1cccc(C(=O)N/N=C/c2cccs2)c1	x	x	0	x
C[C@@H]1CN([C@H](C)CO)C(=O)Cc2cc(NS(=O)(=O)c3ccc(Cl)cc3)ccc2O[C@H]1CN(C)Cc1ccc(C(=O)Nc2ccccc2N)cc1	-41	x	x	-1
Cc1ccccc1OCC(=O)Nc1cc2nn(-c3ccccc3)nc2cc1Cl	x	x	0	x
SMILES	Pf Dd2 inh	T cruzi growth	IDH1 R132H inh	KDM4C inh
C[C@@H]1CCCCO[C@@H](CN(C)C(=O)Nc2ccc3c(c2)OCO3)[C@H](C)CN([C@H](C)CO)C(=O)c2cc(NC(=O)Nc3ccc(C(F)(F)F)cc3)ccc2O1	-43	87	0	0
C/C=C/c1ccc2c(c1)[C@H]1[C@H](CCN1S(=O)(=O)c1ccccc1C)[C@@H](CO)N2	-87*	x	x	-4
Cc1ccc(S(=O)(=O)NCC(=O)Nc2ccccc2F)cc1	x	x	0	x
O=C(NO)c1cccc(C(=O)N/N=C/c2ccc(N3CCCC3)cc2)c1	x	x	0	x
C[C@@H]1CN([C@@H](C)CO)C(=O)Cc2cc(NC(=O)Cc3cn(C)c4ccccc34)ccc2O[C@H]1CN(C)Cc1ccc(Cl)c(Cl)c1	-82*	95	0	-2
COc1ccc(NC(=O)Nc2cccc3c2O[C@H](CN(C)C(=O)Nc2cccc4ccccc24)[C@H](C)CN([C@@H](C)CO)C3=O)cc1	-88*	11	0	-1
O=C(O)C[C@@H]1C[C@@H]2c3cc(NC(=O)Nc4ccc(C(F)(F)F)cc4)ccc3O[C@@H]2[C@@H](CO)O1	12	-70	50*	34*
COc1ccc(S(=O)(=O)N(C)C[C@@H]2OCCCC[C@@H](C)Oc3ccc(NC(=O)Nc4ccc5c(c4)OCO5)cc3C(=O)N([C@H](C)CO)C[C@@H]2C)cc1	-84*	37	x	6
Cc1sc2nc(SCC(=O)Nc3c(F)cc(F)cc3Br)n(C)c(=O)c2c1C	x	x	0	x
C[C@@H]1CN([C@@H](C)CO)C(=O)Cc2cc(NS(=O)(=O)c3ccc(Cl)cc3)ccc2O[C@@H]1CN(C)Cc1ccc(C(=O)Nc2ccccc2N)cc1	-82*	x	0	3
Cc1ccc(-c2ccc([C@@H]3[C@@H]4CN(Cc5ccccc5F)C[C@H]3N4)cc2)cc1	-87*	x	x	-3
COc1ccc(S(=O)(=O)Nc2ccc3c(c2)C(=O)N([C@H](C)CO)C[C@H](C)[C@@H](CN(C)S(=O)(=O)c2ccc(OC)cc2)O3)cc1	-86*	x	1	2
O=C(Nc1cc(F)ccc1F)N1CC(=O)N2[C@H](CO)[C@@H](c3ccc(C#CC4CCCCC4)cc3)[C@@H]2C1	-82*	x	x	-4
C[C@@H]1CN([C@@H](C)CO)C(=O)c2cccc(NS(=O)(=O)c3ccccc3)c2O[C@H]1CN(C)Cc1ccc(-c2ccccc2)cc1	-84*	79	x	1
CCOC(=O)c1cc(-c2ccccc2)n(CCNC(=O)OC(C)(C)C)c1C	x	x	-1	x
COc1ccc(S(=O)(=O)N(C)C[C@@H]2OCCCC[C@H](C)Oc3ccc(NC(=O)Nc4ccc5c(c4)OCO5)cc3C(=O)N([C@H](C)CO)C[C@H]2C)cc1	-82*	40	2	17
C[C@@H]1CCCCO[C@@H](CN(C)CC2CCCCC2)[C@H](C)CN([C@H](C)CO)C(=O)c2cc(NC(=O)Nc3cccc4ccccc34)ccc2O1	-89*	120	-3	-2
C[C@H]1CN([C@@H](C)CO)C(=O)Cc2cc(NC(=O)CCC(F)(F)F)ccc2O[C@H]1CN(C)S(C)(=O)=O	-87*	-1	-1	3
Cc1ccccc1-n1ccc(=O)[nH]c1=O	x	x	0	x
